Experimental data from different studies.
Observed: enzyme activity
Mode: inhibitor
rep main protease: Replicase polyprotein 1ab, main protease (rep, Severe acute respiratory syndrome coronavirus 2, UniProt P0DTD1)
rep papain-like protease: Replicase polyprotein 1ab, papain-like protease (rep, Severe acute respiratory syndrome coronavirus 2, UniProt P0DTD1)

| Structure (SMILES) | target | assay | setting | inhibition |
| --- | --- | --- | --- | --- |
| Cc1cccn2c(=O)c3cc(C(=O)Nc4ccc(N(C)C)cc4)n(C)c3nc12 | rep main protease |  | 100 µM | 33% |
| C=C1C(=O)OC2C1C(O)CC1(C)C(O)CCC(C=O)C21 (centres unmarked) | rep main protease |  | 20 µM | -62% |
| COc1cc(C)cc2c1C(=O)C=CC2=O | rep main protease |  | 10 µM | 90.4% |
| NC(=O)c1c[nH]c(Cc2ccccc2)cc1=O | rep main protease |  | 20 µM | 10.9% |
| O=C(O)[C@H]1O[C@@H](Oc2cc3oc(-c4ccccc4)cc(=O)c3c(O)c2O)[C@H](O)[C@@H](O)[C@@H]1O | rep main protease |  | 100 µM | 97.6% |
| O=c1c(O)c(-c2ccc(O)cc2)oc2cc(O)cc(O)c12 | rep main protease | FRET | 10 µM, 10 min | 45% |
| COC(=O)C1=CO[C@@H](O[C@@H]2O[C@H](CO)[C@@H](O)[C@H](O)[C@H]2O)[C@@H]2[C@@H](C)[C@@H](O)C[C@H]12 | rep papain-like protease |  | 50 µM | -1.7% |
| Cc1ccc2nc(Cl)c(/C=N/c3cccc([N+](=O)[O-])c3)cc2c1 | rep papain-like protease |  | 100 µM | 21.7% |
| C/N=c1\nc(-c2ccccc2)n(-c2ccccc2)s1 | rep main protease |  | 20 µM | 96.7% |
| CC1(C)CC(Nc2ccc(Nc3ccccc3)cc2)CC(C)(C)N1 | rep main protease |  | 20 µM | 27.8% |
| CN(C(=O)[C@H](Cc1ccccc1)NC(=O)OCc1ccccc1)N(C#N)CCC(N)=O | rep main protease | fluorescence | 50 µM, pH 7.2 | 100% |
| Cc1cc(OCc2ccccc2)c2c(c1)C(=O)C=CC2=O | rep main protease |  | 10 µM | 96.4% |
| O=C(O)[C@H]1O[C@@H](Oc2cc3oc(-c4ccc(O)cc4)cc(=O)c3c(O)c2O)[C@H](O)[C@@H](O)[C@@H]1O | rep main protease |  | 100 µM | 76.8% |
| CN(C)C(=O)COC(=O)Cc1ccc(OC(=O)c2ccc(NC(=N)N)cc2)cc1 | rep main protease |  | 10 µM | 6% |
| Clc1nc2ccccc2cc1/C=N\c1ccc(Br)nc1 | rep papain-like protease |  | 10 µM | 3.5% |
| Cc1ccc(NC(=O)c2cc3c(=O)n4cccc(C)c4nc3n2C)cc1Cl | rep main protease |  | 10 µM | 16% |
| O=C(O)c1ccc(O)c(O)c1 | rep main protease | FRET | 10 µM, 10 min | < 25% |
| O=C(O)c1cc(O)c2c(c1)C(=O)c1cccc(O)c1C2=O | rep main protease |  | 10 µM | 7.8% |
| NC(=O)CCOC1CCN(C(c2ccccc2)c2ccccc2)CC1 | rep main protease |  | 20 µM | 11.5% |
| O=C(Oc1cncc(Cl)c1)c1ccc2[nH]c3c(c2c1)CCCC3 | rep main protease | fluorescence | 10 µM, pH 7.2 | 100% |
| Cc1cccc2cc(/C=N\c3ccc(-c4nc5ccccc5[nH]4)cc3)c(Cl)nc12 | rep papain-like protease |  | 10 µM | 10.1% |

| Structure (SMILES) | target | assay | setting | inhibition |
| --- | --- | --- | --- | --- |
| Cn1c(C(=O)Nc2ccc3c(c2)OCCO3)cc2c(=O)n3ccccc3nc21 | rep main protease |  | 1 mM | 96% |
| COc1ccc(OC)c2c1C(=O)C=CC2=O | rep main protease |  | 0.1 µM | 8.9% |
| C[C@@H]1O[C@@H](OC[C@H]2O[C@@H](OCCc3ccc(O)c(O)c3)[C@H](OC(=O)/C=C/c3ccc(O)c(O)c3)[C@@H](O)[C@@H]2O)[C@H](O)[C@H](O)[C@H]1O | rep main protease |  | 100 µM | 99.3% |
| C=C[C@@H]1C[C@]1(NC(=O)[C@@H]1C[C@@H]2CN1C(=O)[C@H](C(C)(C)C)NC(=O)O[C@@H]1C[C@H]1CCCCCc1nc3ccc(OC)cc3nc1O2)C(=O)NS(=O)(=O)C1CC1.O | rep main protease |  | 20 µM | 1.19% |
| O=C(/C=C/c1ccc2ncccc2c1)N1CCC[C@@]2(CCN(C(=O)c3cc(=O)[nH]c(=O)[nH]3)C2)C1 | rep main protease |  | 5 µM | 18% |
| O=C(NCc1ccccn1)Nc1csc2ccccc12 | rep main protease |  | 20 µM | -3.23% |
| CCc1ccc(NC(=O)c2cc3c(=O)n4ccccc4nc3n2C)cc1 | rep main protease |  | 100 µM | 49% |
| O=C(Nc1ccccc1)Nn1cnnc1 | rep main protease |  | 20 µM | -7.8% |
| N#CSc1cc(SC#N)c(N)nc1N | rep main protease |  | 20 µM | 98.8% |
| O=C(/C=C/c1ccc(O)c(O)c1)O[C@@H]1C[C@](O)(C(=O)O)C[C@@H](O)[C@H]1O | rep papain-like protease |  | 50 µM | 12.5% |
| O=C1C=CC(=O)c2c(O)cccc21 | rep main protease |  | 0.1 µM | 20.3% |
| CC(C)C[C@H](NC(=O)[C@@H](NC(=O)OCc1ccccc1)C(C)(C)C)C(=O)N(C)N(C#N)CCC(N)=O | rep main protease | fluorescence | 50 µM, pH 7.2 | 100% |
| O=c1c(O)c(-c2ccccc2)oc2cc(O)cc(O)c12 | rep main protease | FRET | 10 µM, 10 min | 25 to 50% |
| CCC(=O)Oc1cccc2c1C(=O)C=CC2=O | rep main protease |  | 0.1 µM | 35% |
| Cc1ccc(-n2cccc2)c(NC(=O)Nc2ccccc2C(F)(F)F)c1 | rep main protease |  | 20 µM | 11.4% |
| C[C@@H]1O[C@@H](O[C@@H]2[C@@H](O)[C@H](OCCc3ccc(O)c(O)c3)O[C@H](CO)[C@H]2OC(=O)/C=C/c2ccc(O)c(O)c2)[C@H](O)[C@H](O)[C@H]1O | rep main protease |  | 10 µM | 34.6% |
| CC1(C)C=Cc2c(ccc3c2OC[C@@H](c2ccc(O)cc2O)C3)O1 | rep main protease |  | 8 µM | 17.4% |
| Cn1c(C(=O)Nc2ccc(Cl)cc2)cc2c(=O)n3ccccc3nc21 | rep main protease |  | 1 µM | 7.4% |
| COc1ccc2nc(Cl)c(/C=N/c3ccc(-c4nc5ccccc5[nH]4)cc3)cc2c1 | rep papain-like protease |  | 100 µM | 13.5% |
| Cc1ncc(/C=C\C(=O)NC[C@@H]2CC3(CCC3)CN2C(=O)[C@@H]2CC(=O)NC(=O)N2)c(=O)[nH]1 | rep main protease |  | 5 µM | 16.1% |
